Converted amounts (≈) assume the structure as drawn.
Tests used:
[1] = test system: L1210; test: Antileukemic cytotoxicity was evaluated for the compound against L1210 leukemia; type: functional; settings: Mus musculus, read-out: ID50 (the source's name)
Summary of the method: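 L1210 cells grown in McCoy's 5A with glutamine, HCO3-, antibiotics and 10% heat-inactivated horse serum, 37 °C, humidified 95:5 air/CO2. Seeded at 10^5 cells/mL; drug added at 10, 1, 0.1 or 0.01 μg/mL final. Cell concentration counted by Coulter Counter after 72 h; ID50 taken as concentration giving 50% growth inhibition.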

[2] = test system: Rattus norvegicus; test: […] percent activity of doxorubicin was determined as augmentation of normal oxygen uptake by fresh rat liver microsomes used as measure of redox activity; type: functional; design: concentration or dose not given beside the values

| SMILES | IC50 [1] | Activity [2] |
| --- | --- | --- |
| CC(=O)[C@@H]1Cc2c(c(O)cc3c(=O)c4ccccc4oc23)[C@@H](OC2C[C@@H](NC(=O)C(F)(F)F)[C@@H](OC(=O)c3ccc([N+](=O)[O-])cc3)C(C)O2)C1 (some centres not stated) | 10 µg/mL (≈ 14.3 µM) | 6% |
| CC(=O)[C@]1(O)Cc2c(c(O)cc3c(=O)c4ccccc4oc23)[C@@H](OC2C[C@@H](NC(=O)C(F)(F)F)[C@@H](OC(=O)c3ccc([N+](=O)[O-])cc3)C(C)O2)C1 (some centres not stated) | 8 µg/mL (≈ 11.2 µM) | 10% |
| CC(=O)[C@]1(O)Cc2c(c(O)cc3c(=O)c4ccccc4oc23)[C@@H](OC2C[C@@H](NC(=O)C(F)(F)F)[C@@H](O)C(C)O2)C1 (some centres not stated) | > 10 µg/mL | 3% |
| CC(=O)[C@@H]1Cc2c(c(O)cc3c(=O)c4ccccc4oc23)[C@@H](OC2C[C@@H](NC(=O)C(F)(F)F)[C@@H](O)C(C)O2)C1 (some centres not stated) | 10 µg/mL (≈ 18.2 µM) | 6% |
| CC(=O)OCC1OC(O[C@H]2C[C@H](C(C)=O)Cc3c2c(O)cc2c(=O)c4ccccc4oc32)[C@@H](NC(=O)C(F)(F)F)C(OC(C)=O)[C@H]1OC(C)=O (some centres not stated) | > 10 µg/mL | 4% |
| CC(=O)[C@@H]1Cc2c(c(O)cc3c(=O)c4ccccc4oc23)[C@@H](OC2C[C@@H](N)[C@@H](O)C(C)O2)C1 (some centres not stated) | 8 µg/mL (≈ 17.6 µM) | 10% |

— ChEMBL document CHEMBL1123270, “10-Acetyl-10-hydroxyxantho[2,3-f]tetralin 8-glycosides as angular chromophore analogues of anthracyclines: synthesis, redox properties, microsomal oxygen consumption, and antileukemic evaluation” (1986)
